Screening data: PubChem BioAssay, several laboratories
An excerpt weighted towards active compounds, which were near 2.6% of everything screened.
SENP8 block-1: SENP8 protease inhibition. Q96LD8. purified SENP8, Z-RLRGG-aminoluciferin cleavage, luminescence. hit rate 1.2% among 330,000. inhibition, % at 10 µM; in the data active means inhibition above about 50%
SENP1 inh: blocks the human SENP1 SUMO protease catalytic domain; Q9P0U3; recombinant SENP1 catalytic domain, CyPet-SUMO1-YPet FRET cleavage; inhibition, % at 10 µM; hit rate 0.21% among 360,000; AID 624204;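 active means inhibition at least 30% at 10 µM, raw YFP signal under a set limit, fluorescence ratio 0.5 to 1.5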;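 further: 0% = enzyme with DMSO and 100% = no enzyme wells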
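Test system: recombinant human SENP1 catalytic domain, His6-tagged / Medium: pH 8 Tris buffer with EDTA, NaCl, BME, BSA, NP40, catalase / Also added: SUMO1 FRET substrate flanked by Cypet and Ypet, 25 nM / Times: 50 min reaction at room temperature / Signal: FRET, CFP and YFP emission / Control set: no-enzyme low control and enzyme-plus-DMSO high control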
SENP7 block: SENP7 protease inhibition; recombinant SENP7, Z-RLRGG-aminoluciferin luminescence, 40 min; AID 434973; inhibition, % at 5 µM; Q9BQF6; hit rate 1.5% among 330,000;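 active means inhibition above about 50% at the single test dose, limit read from the data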;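 further: plate controls were DMSO with enzyme for no effect and no enzyme buffer wells for full effect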
Platelet DG rel: modulates dense granule release in human platelets; human platelet-rich plasma, SFLLRN dense granule ATP release, luminescence; inhibition, %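 (compounds screened at 7.5 µM in platelet-rich plasma)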; hit rate 0.22% among 300,000; AID 1663;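 active means mean replicate score, as percent of positive control, at or above 50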
SENP8 block-2: SENP8 (human) protease inhibition; Q96LD8; recombinant SENP8, Nedd8 substrate fluorescence; inhibition, % at 20 µM; hit rate 0.64% among 360,000; in the data active means inhibition mostly above about 40%, no sharp cut-off; inactive means mostly below about 27%
SENP6 block: blocks the human protease SENP6; Q9GZR1; Recombinant SENP6 catalytic domain, aminoluciferin luminescence; inhibition, % at 10 µM; hit rate 1.8% among 330,000;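 active means inhibition above about 50% at the single tested dose, limit read from the data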;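 further: plate controls were DMSO wells with enzyme for no effect and DMSO wells lacking enzyme for full effect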
Target sequence (Q9GZR1 628-1112 limits assumed): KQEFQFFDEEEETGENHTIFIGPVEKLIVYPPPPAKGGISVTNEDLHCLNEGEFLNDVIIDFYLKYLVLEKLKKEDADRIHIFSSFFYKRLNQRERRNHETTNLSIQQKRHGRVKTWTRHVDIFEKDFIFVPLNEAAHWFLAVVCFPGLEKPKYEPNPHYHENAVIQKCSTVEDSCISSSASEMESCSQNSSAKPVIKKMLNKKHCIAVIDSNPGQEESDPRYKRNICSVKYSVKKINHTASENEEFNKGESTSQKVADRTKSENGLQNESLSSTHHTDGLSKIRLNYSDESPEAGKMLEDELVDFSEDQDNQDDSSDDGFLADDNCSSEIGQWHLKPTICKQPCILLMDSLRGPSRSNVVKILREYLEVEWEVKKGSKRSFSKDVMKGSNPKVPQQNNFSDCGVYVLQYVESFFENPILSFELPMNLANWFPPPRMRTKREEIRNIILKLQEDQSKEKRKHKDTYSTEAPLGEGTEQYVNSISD
Numbers without * were called inactive; · = not tested or not shown.

SMILES | SENP8 block-1 | SENP1 inh | SENP7 block | Platelet DG rel | SENP8 block-2 | SENP6 block
COc1ccc(CN2CC(=O)N3[C@H]4c5ccccc5OC[C@@H]4[C@H](c4ccccc4)[C@]3(C)C2=O)cc1 | -4 | 6 | -5 | · | 15 | 2
CN(C)c1ccc(CNc2nc3ccccc3s2)cc1 | 54* | · | 95* | 15 | · | 82*
O=S(=O)(Nc1ccc(-c2nc3cccnc3s2)cc1)c1cc(F)ccc1F | 24 | -122 | -3 | -5 | -443 | 59*
COc1ccc(/C=N\n2nnc3ccccc32)cc1 | 94* | 2 | 90* | 23 | -6 | 97*
O=C(O)c1cc(N/N=C/c2cccnc2)ccc1Cl | 15 | 5 | 12 | 2 | 12 | 43
Oc1ccc(Br)cc1-c1cc(-c2ccccc2)n[nH]1 | -21 | 2 | 1 | 9 | 21 | -17
CCCNC(=O)C1(C)CCN(C(=O)c2ccc(OC)cc2OC)C1 (stereo not drawn) | · | -2 | · | · | 13 | ·
O=c1c2c(nc3cc(-c4cccc(F)c4)[nH]n13)CCC2 | 44 | 2 | 45 | -1 | -270 | 60*
Cn1c(N=NC(=O)c2ccccc2)c(O)c2ccccc21 | 41 | 1 | 49 | -5 | 24 | 70*
Cc1ccc(S(=O)(=O)N2[C@H](CC(=O)c3cccs3)OC[C@@H]2C)cc1 | · | 4 | · | · | 26 | ·
CC(/C=C1\SC(=S)N(NC(=O)c2ccc(C)cc2)C1=O)=C\c1ccccc1 | -2 | -4 | -1 | 0 | 40* | -4
COc1c([N+](=O)[O-])cc(C(=O)NNC(=O)c2ccc(C)cc2)cc1[N+](=O)[O-] | 4 | 1 | 1 | 0 | 20 | 13
N#Cc1cc(Cl)c(NCC2CCCO2)cc1C#N (stereo not drawn) | -10 | -1 | -11 | -3 | -295 | -18
Cc1ccc(S(=O)(=O)NC2=C(N3CCN(Cc4ccccc4)CC3)C(=O)c3ccccc3C2=O)cc1 | -6 | -11 | -2 | -4 | 39* | 5
O=C(Nc1ccc(N=Nc2ccccc2)cc1)c1ccccc1Cl | -23 | 2 | 2 | -15 | 51* | -2
COCC(=O)N1CCC(n2nccc2NC(=O)c2ccccc2OC)CC1 | 1 | 1 | 4 | -8 | 9 | -17
O=C(CCCN1C(=O)/C(=C/c2ccccc2)SC1=S)N1CCOCC1 | 23 | 2 | 21 | -24 | 15 | 43
O=C1NC(=O)C2(CCCC2)N1 | · | 1 | · | · | -6 | ·
Oc1c(N=Nc2nn[nH]n2)ccc2ccccc12 | · | 13 | · | · | 55* | ·
COc1ccccc1NC(=O)Cc1cccc2ccccc12 | 2 | 0 | 12 | -9 | 6 | -35
O=C(CSc1nnc(SCc2ccccc2Cl)s1)N/N=C/c1ccc(C(=O)O)cc1 | 83* | 4 | 31 | -1 | 19 | 93*
Cc1ccc(Nc2nnc(SCC3CCCCO3)s2)cc1 (stereo not drawn) | -15 | 1 | -13 | -6 | 6 | -10
COc1ccc(Cl)cc1NC(=O)c1cc(S(=O)(=O)N2CCCC2)cn1C | -12 | 1 | -9 | 63* | -5 | -27
CC(C(=O)N1CCCC1)N1CCN(S(=O)(=O)c2ccccc2)CC1 (stereo not drawn) | 11 | 3 | 8 | · | 7 | 6
CC1CC(=O)c2c(cc3c(-c4c(O)cc(O)c5c(O)c6c(cc45)OC(C)CC6=O)c(O)cc(O)c3c2O)O1 (stereo not drawn) | 22 | 70* | 26 | 5 | 71* | 41
SMILES | SENP8 block-1 | SENP1 inh | SENP7 block | Platelet DG rel | SENP8 block-2 | SENP6 block
[O-]/[N+](=C\C=C\c1ccccc1)c1ccccc1 | 57* | -4 | -1 | 18 | -2 | 73*
CC(=O)Nc1cccc(C(=O)N2CCC(n3nccc3NC(=O)CC(C)C)CC2)c1 | -10 | 2 | 13 | 1 | 2 | -14
O=C1/C(=C\c2ccc(O)cc2)SC(=S)N1c1cccnc1 | 5 | 81* | 14 | 2 | 22 | 38
O=C(Nc1ccccc1)Nc1ccc(-n2ccc(C(F)(F)F)n2)cc1 | 57* | 0 | 58* | 15 | 8 | 71*
CN(C)c1ccc(/C=C/C=C2/SC(=S)N(c3ccccc3)C2=O)cc1 | 1 | 72* | -2 | 4 | 11 | -11
O=C1C(=Cc2cccs2)Oc2ccccc21 | · | -153 | · | · | -131 | ·
COc1cccc(Nc2ccc(N3CCCCC3)cc2)c1OC | 3 | 90* | -11 | · | -35 | 7
O=C1/C(=C\c2ccc(Br)o2)Cc2ccccc21 | 43 | -48 | 22 | -8 | -43 | 73*
O=S(=O)(Nc1ccc(-c2nc3cccnc3s2)cc1)c1ccccc1F | 66* | -54 | 38 | 15 | -468 | 83*
COc1cccc(-c2nc(-c3ccc(NC(=O)c4ccncc4)cc3)no2)c1 | 2 | -4 | 0 | -2 | 7 | 4
CC1=NN(Cc2ccccc2)C(=O)/C1=C\c1ccc(N(C)C)cc1 | 7 | 4 | 8 | -17 | 40* | 1
COC(=O)c1cccc(-n2sc3ccccc3c2=O)c1 | 57* | 4 | 19 | · | 8 | 70*
CC(=O)Nc1ccc(N/C=C/C(=O)c2ccco2)cc1 | 2 | -18 | -1 | 20 | -51 | 11
CCOC1OC2C(CO)OC(n3cnc4c(N)ncnc43)C2O1 (stereo not drawn) | 0 | -1 | 5 | 74* | 8 | -11
O=C(Cn1cc(SCc2cccc(Cl)c2)c2ccccc21)N1CCOCC1 | 47 | 1 | 55* | -47 | 12 | -15
Nc1ncnc2c1ncn2C1OC(CO)C2OC21 (stereo not drawn) | · | 1 | · | · | 4 | ·
Cc1cccc(C)c1Nc1nc2ccccc2o1 | 4 | 1 | -7 | -5 | 20 | -10
COc1ccc(C)cc1NC(=O)c1cc(S(=O)(=O)N2CCCC2)cn1C | -5 | 1 | 17 | 22 | 3 | -16
Oc1c(Br)cc(Br)cc1/C=N/Nc1ccc(Cl)nn1 | · | -7 | · | 4 | 12 | ·
Cc1cc(C)c2nc(NNC(=O)c3cc(=O)c4ccccc4o3)sc2c1 | 63* | 9 | 2 | 10 | 4 | 79*
CCOc1ccc(NC(=O)CN2CCN(CC(=O)Nc3ccc4c(c3)OCCO4)CC2)cc1 | 1 | 1 | -9 | · | 18 | -3
CCn1c(=O)cc(N2CCN(Cc3ccccc3)CC2)[nH]c1=O | -11 | -2 | -11 | 53* | 8 | -4
NC(=O)CSc1cn(Cc2ccc(F)cc2)c2ccccc12 | -1 | -1 | 2 | 59* | 13 | -2
CC(=O)Nc1ccc(/C=C2\Sc3ccccc3C2=O)cc1 | 46 | -38 | 83* | 22 | -96 | 67*
